Data taken from ChEMBL document CHEMBL4706564 (Eur J Med Chem, 2020).

Assays:
[1] = in vitro; details: human, HEK293T cells
[2] = Cytotoxicity against human HEK293T cells incubated for 48 hrs by MTT assay; format: cell-based, HEK-293T; details: HEK293T cells
Outline: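 HEK293T cells at 10⁵ cells/ml were added to two-fold compound dilutions in 10% DMEM and incubated 48 h at 37 °C, 5% CO2. MTT (5 mg/ml stock in PBS, 1/10 volume) was added for 2 h, and formazan was dissolved in DMSO before reading optical density. Each concentration was run in triplicate. CC50 was the concentration giving 50% cell death, or halving OD versus control.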

[3] = cells; format: cell-based, HEK293T; details: Vesicular stomatitis virus, HEK-293T
[4] = cells; format: cell-based, Ebolavirus, HEK293T; details: Orthoebolavirus, Mayinga, HEK-293T
[5] = tested on: Influenza A virus; assay: Antiviral activity against Influenza A virus (H1N1); format: functional, organism-based
[6] = tested on: Zaire ebolavirus; assay: Antiviral activity against Zaire ebolavirus infected in African green monkey Vero cells assessed as inhibition of viral infection by measuring […] incubated for 10 days by neutral red dye based colorimetric analysis; format: functional, organism-based; details: vero
[7] = tested on: Marburgvirus; assay: Antiviral activity against MARV Popp infected in African green monkey Vero cells assessed as inhibition of viral infection by measuring reduction in virus-induced cytotoxicity incubated for 10 days by neutral red dye based colorimetric analysis; format: functional, organism-based; details: Orthomarburgvirus, Popp, Vero, 240 h; read-out: IC50
[8] = Cytotoxicity against African green monkey Vero cells assessed as reduction in cell survival incubated for 10 days by neutral red dye based colorimetric analysis; details: chlorocebus sabaeus, Vero cells; time 10 day
Outline: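 Confluent Vero monolayers received six concentrations from 3-fold serial dilutions in DMEM of DMSO-dissolved compound, plus medium without virus. After 10 days at 37 °C, 5% CO2, cells were stained with neutral red and read at 490 nm. CC50 came from a 4-parameter fit, with at least 3 analyses per compound.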

SMILES | selectivity ratio [1] | CC50 at 48 h [2] [µM] | IC50 [3] [µM] | IC50 [4] [µM] | IC50 [5] [µM] | IC50 [6] | IC50 [7] [µM] | CC50 at 240 h [8] [µM]
CC1(C)[C@H]2CC[C@]1(C)[C@H](OC(=O)CN1CCN(CCO)CC1)C2 | 21 | 296 | 394 | 13.9 |  |  |  | 
CN1CCN(CCC(=O)N[C@@H]2C[C@H]3CC[C@]2(C)C3(C)C)CC1 | 187 | 486 | 486 | 2.6 |  |  |  | 
CC1CCN(CC(=O)O[C@@H]2C[C@@H]3CC[C@@]2(C)C3(C)C)CC1 | 8 | 71.6 | 35 | 8.5 |  |  |  | 
CC1CCN(CC(=O)O[C@@H]2C[C@H]3CC[C@]2(C)C3(C)C)CC1 | 11 | 34.1 |  | 3.1 |  |  |  | 
CCN1CCN(CC(=O)O[C@@H]2C[C@@H]3CC[C@@]2(C)C3(C)C)CC1 | 80 | 130 | 264 | 1.6 |  |  |  | 
CC1CCN(CCCC(=O)N[C@@H]2C[C@H]3CC[C@]2(C)C3(C)C)CC1 | 41 | 142 | 142 | 3.4 |  |  |  | 
CC1(C)[C@H]2CC[C@]1(C)[C@H](OC(=O)CCCN1CCOCC1)C2 | 33 | 210 | 288 | 6.5 |  |  |  | 
CN(C)CCC(=O)O[C@@H]1C[C@@H]2CC[C@@]1(C)C2(C)C | 17 | 505 |  | 30 |  |  |  | 
CCN1CCN(CCCC(=O)O[C@@H]2C[C@@H]3CC[C@@]2(C)C3(C)C)CC1 | 880 | 131 | 165 | 0.1 |  |  |  | 
CC1(C)[C@H]2CC[C@]1(C)[C@H](OC(=O)CCN1CCN(Cc3ccccc3)CC1)C2 | 150 | 39 | 27 | 0.3 |  |  |  | 
CC1(C)[C@H]2CC[C@]1(C)[C@H](OC(=O)CCCN1CCN(CCO)CC1)C2 | 658 | 224 | 192 | 0.3 |  |  |  | 
CC1(C)[C@@H]2CC[C@@]1(C)[C@H](NC(=O)CCCN1CCOCC1)C2 | 18 | 172 | 172 | 9.4 |  |  |  | 
CC1(C)[C@@H]2CC[C@@]1(C)[C@H](NC(=O)CCN1CCOCC1)C2 |  | 312 | 312 | 22.1 |  |  |  | 
CC1(C)[C@@H]2CC[C@@]1(C)[C@H](NC(=O)CN1CCOCC1)C2 | 147 | 838 | 838 | 5.7 |  |  |  | 
CN(C)CC(=O)O[C@@H]1C[C@@H]2CC[C@@]1(C)C2(C)C | 2 | 389 | 523 | 251 |  |  |  | 
CC1(C)[C@H]2CC[C@]1(C)[C@H](OC(=O)CCN1CCCCCC1)C2 | 36 | 182 | 191 | 5.1 |  |  |  | 
CC1CCN(CC(=O)O[C@H]2C[C@@H]3CC[C@@]2(C)C3(C)C)CC1 | 8 | 34.1 |  | 4.4 |  |  |  | 
CN(C)CCCC(=O)O[C@@H]1C[C@@H]2CC[C@@]1(C)C2(C)C | 67 | 101 |  | 1.5 |  |  |  | 
CN1CCN(CCCC(=O)N[C@@H]2C[C@H]3CC[C@]2(C)C3(C)C)CC1 | 191 | 475 | 475 | 2.5 |  |  |  | 
CCN1CCN(CCCC(=O)N[C@@H]2C[C@H]3CC[C@]2(C)C3(C)C)CC1 | 129 | 268 | 268 | 2.1 |  |  |  | 
CC1(C)[C@H]2CC[C@]1(C)[C@H](OC(=O)CN1CCN(CCN)CC1)C2 | 114 | 247 | 24.1 | 2.2 |  |  |  | 
CC1(C)[C@@H]2CC[C@@]1(C)/C(=N/CCO)C2 |  |  |  |  | 5.1 |  |  | 
CN1CCN(CC(=O)O[C@@H]2C[C@@H]3CC[C@@]2(C)C3(C)C)CC1 | 46 | 312 | 485 | 6.8 |  |  |  | 
CC1(C)[C@H]2CC[C@]1(C)[C@H](OC(=O)CN1CCCCCC1)C2 | 70 | 71.6 |  | 1 |  |  |  | 
CC1CCN(CCCCC(=O)O[C@@H]2C[C@@H]3CC[C@@]2(C)C3(C)C)CC1 | 408 | 73 | 83.5 | 0.2 |  |  |  | 
CCOC(=O)N1CCN(CCC(=O)O[C@@H]2C[C@@H]3CC[C@@]2(C)C3(C)C)CC1 | 4 | 110 |  | 28.3 |  |  |  | 

SMILES | selectivity ratio [1] | CC50 at 48 h [2] [µM] | IC50 [3] [µM] | IC50 [4] [µM] | IC50 [5] [µM] | IC50 [6] | IC50 [7] [µM] | CC50 at 240 h [8] [µM]
CCN1CCN(CCC(=O)N[C@@H]2C[C@H]3CC[C@]2(C)C3(C)C)CC1 | 908 | 565 | 565 | 0.6 |  |  |  | 
CN1CCN(CCCC(=O)O[C@@H]2C[C@@H]3CC[C@@]2(C)C3(C)C)CC1 |  | 99.2 | 97.3 | 0.6 |  |  |  | 
CC1(C)[C@H]2CC[C@]1(C)[C@H](OC(=O)CCCN1CCCCCC1)C2 | 250 | 62.2 |  | 0.2 |  |  |  | 
CN1CCN(CC(=O)N[C@@H]2C[C@H]3CC[C@]2(C)C3(C)C)CC1 | 64 | 853 | 853 | 13.3 |  |  |  | 
CCN(CC)CCC(=O)O[C@@H]1C[C@@H]2CC[C@@]1(C)C2(C)C | 26 | 327 | 411 | 12.4 |  |  |  | 
CC1(C)[C@H]2CC[C@]1(C)[C@H](OC(=O)CN1CCCCC1)C2 | 9 | 141 | 122 | 15.7 |  |  |  | 
CCN1CCN(CC(=O)N[C@@H]2C[C@H]3CC[C@]2(C)C3(C)C)CC1 | 78 | 660 | 660 | 8.5 |  |  |  | 
CC1(C)[C@H]2CC[C@]1(C)[C@H](OC(=O)CCCN1CCN(Cc3ccccc3)CC1)C2 | 100 | 30.1 | 26 | 0.3 |  |  |  | 
CCOC(=O)N1CCN(CC(=O)O[C@@H]2C[C@@H]3CC[C@@]2(C)C3(C)C)CC1 | 11 | 227 | 113 | 19.9 |  |  |  | 
CCN1CCN(CCC(=O)O[C@@H]2C[C@@H]3CC[C@@]2(C)C3(C)C)CC1 |  | 264 | 80.5 | 1.6 |  | Not Active | 17.8 | 19.2
CC1(C)[C@H]2CC[C@]1(C)[C@@H](OC(=O)CN1CCCCC1)C2 | 25 | 89.5 |  | 3.6 |  |  |  | 
CCOC(=O)N1CCN(CCCC(=O)O[C@@H]2C[C@@H]3CC[C@@]2(C)C3(C)C)CC1 | 23 | 60.4 | 49.1 | 2.6 |  |  |  | 
CC1CCN(CC(=O)N[C@@H]2C[C@H]3CC[C@]2(C)C3(C)C)CC1 |  | 78 | 78 | 27 |  |  |  | 
CC1(C)[C@H]2CC[C@]1(C)[C@H](OC(=O)CCCN1CCN(CCN)CC1)C2 | 125 | 71.1 | 50.4 | 0.6 |  |  |  | 
CC1(C)[C@H]2CC[C@]1(C)[C@H](OC(=O)CN1CCOCC1)C2 | 13 | 327 | 291 | 24.9 |  |  |  | 
CC1CCN(CCC(=O)N[C@@H]2C[C@H]3CC[C@]2(C)C3(C)C)CC1 | 36 | 93.6 | 93.6 | 2.6 |  |  |  | 
CC1(C)[C@@H]2CC[C@@]1(C)[C@H](OC(=O)CN1CCCCC1)C2 | 28 | 80.5 |  | 2.9 |  |  |  | 
CC1(C)[C@H]2CC[C@]1(C)[C@H](OC(=O)CN1CCN(Cc3ccccc3)CC1)C2 | 44 | 59.4 | 39.8 | 1.3 |  |  |  | 
CCN(CC)CC(=O)O[C@@H]1C[C@@H]2CC[C@@]1(C)C2(C)C | 61 | 344 | 561 | 5.6 |  |  |  | 
CN[C@H]1CC[C@@H](c2ccc(Cl)c(Cl)c2)c2ccccc21 [SERTRALINE] |  | 408 |  |  |  |  |  | 
CC1(C)[C@H]2CC[C@]1(C)[C@H](OC(=O)CCCN1CCCCC1)C2 | 230 | 74.8 | 50.1 | 0.3 |  |  |  | 
CC1(C)[C@H]2CC[C@]1(C)[C@H](OC(=O)CCCCN1CCCCC1)C2 | 162 | 101 | 105 | 0.6 |  |  |  | 
CC1(C)[C@H]2CC[C@]1(C)[C@H](OC(=O)CCN1CCN(CCO)CC1)C2 | 153 | 272 | 259 | 1.8 |  |  |  | 
CCN(CC)CCCC(=O)O[C@@H]1C[C@@H]2CC[C@@]1(C)C2(C)C | 490 | 166 | 195 | 0.3 |  |  |  | 
CC1CCN(CCCC(=O)O[C@@H]2C[C@@H]3CC[C@@]2(C)C3(C)C)CC1 |  | 171 | 276 | 9.3 |  |  |  | 
